Published values pooled from the literature.
Protocols differ between the studies behind these lines.
Target: Rho-associated protein kinase 1 (ROCK1, Homo sapiens, UniProt Q13464)

SMILES	read-out	mode	technique	tested at	endpoint	value
COc1cc(Nc2ncc(F)c(Nc3ccc4c(n3)NC(=O)C(C)(C)O4)n2)cc(OC)c1OC	binding	–	–	10 µM	inhibition	86%
Cn1cncc1[C@](O)(COc1ccc(C#N)cc1-c1ccc(OC(F)(F)F)cc1)c1ccc(C#N)cc1	cell-free assay	–	competition with immobilised ligand	1 µM	remaining binding	100%
Cn1cc(-c2cc(F)cc(N3CCn4c(cc5c4CCCC5)C3=O)c2CO)cc(Nc2ccc(N3CCN(C4COC4)CC3)cn2)c1=O	enzyme activity	inhibitor	–	0.1 µM	inhibition	0%
CC(C)(C)c1cc(C=C(C#N)C#N)cc(Br)c1O	enzyme activity	inhibitor	–	0.5 µM	remaining activity	82.9%
Cn1cc(-c2cccc(N3CCc4c(sc5c4CC(C)(C)C5)C3=O)c2CO)cc(Nc2ccncn2)c1=O	enzyme activity	inhibitor	–	1 µM	inhibition	1%
COc1ncccc1-c1cnn2ccc(N3CCN(C(=O)OC(C)C)CC3)nc12	binding	–	competition with immobilised ligand	1 µM	remaining binding	95%
O=c1[nH]c2ccccc2n1C1CCN(Cc2ccc(-c3[nH]c4cc5ncnc5cc4nc3-c3ccccc3)cc2)CC1	cell-free assay	–	–	0.5 µM	remaining signal	101%
N#CC1(c2ccccn2)CCN(Cc2cc(C(=O)O)c(=O)n3ccccc23)CC1	cell-free assay	–	competition with immobilised ligand	1 µM	remaining binding	86%
Nc1ncc(-c2nc(N3CCOCC3)nc(N3CCOCC3)n2)c(C(F)F)n1	binding	–	competition with immobilised ligand	10 µM	remaining binding	99%
C#Cc1n[nH]c2c(-c3cn([C@@H](C)c4ccccn4)c(=O)[nH]c3=O)cc(F)cc12	enzyme activity	inhibitor	–	0.1 µM	inhibition	6.5%
